Tests used:
[1] = molecular target: T1, NAD-dependent protein deacetylase sirtuin-2 (Homo sapiens, UniProt Q8IXJ6); experiment: (§1) Inhibition of recombinant human C-terminal His-tagged SIRT2 (50 to 389 end residues) expressed in Escherichia coli using p53 derived (379 to 382 residues) fluorogenic peptide substrate RHKK(Ac)-AMC preincubated for 10 mins followed by substrate addition in presence of NAD+ by fluorescence assay
T1 sequence (Q8IXJ6 whole entry): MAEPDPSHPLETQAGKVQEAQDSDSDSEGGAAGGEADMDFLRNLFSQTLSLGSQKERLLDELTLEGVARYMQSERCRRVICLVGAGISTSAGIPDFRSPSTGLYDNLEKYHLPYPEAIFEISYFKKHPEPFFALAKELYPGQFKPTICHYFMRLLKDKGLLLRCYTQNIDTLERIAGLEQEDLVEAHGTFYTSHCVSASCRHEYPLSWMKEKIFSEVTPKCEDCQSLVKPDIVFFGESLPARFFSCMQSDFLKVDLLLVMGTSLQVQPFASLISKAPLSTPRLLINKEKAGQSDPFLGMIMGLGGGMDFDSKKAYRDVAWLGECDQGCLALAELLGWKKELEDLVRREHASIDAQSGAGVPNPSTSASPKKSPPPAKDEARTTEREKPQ
Summary of the method: (§2)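 Two-step fluorogenic assay with p53 379–382 RHKK(Ac)-AMC. Compound (from 10 mM DMSO stock) preincubated ~10 min with human SIRT before substrate addition. Developer then releases fluorophore, read at ex 360/em 460 nm.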

[2] = molecular target: T2, NAD-dependent protein deacetylase sirtuin-2 (Homo sapiens) (UniProt Q8IXJ6); experiment: as §1, with “coli at 10 uM” for “coli”, “assay relative to control” for “assay”; summary of the method: as §2
T2 sequence (whole entry): T1 sequence (Q8IXJ6 whole entry)

IC50 [1] [µM]	inhibition [2] [%]	SMILES
4.22	75	COc1ccccc1CNC1CCc2c(sc3ncn(Cc4ccc5ccccc5c4)c(=O)c23)C1 (configuration not stated)
11.7	72	O=c1c2c3c(sc2ncn1Cc1ccc2ccccc2c1)CC(NCc1ccco1)CC3 (configuration not stated)
8.68	77	O=c1c2c3c(sc2ncn1Cc1ccc2ccccc2c1)CC(NCCc1cccnc1)CC3 (configuration not stated)
0.97	90	O=c1c2c3c(sc2ncn1Cc1cccc2cccnc12)CC(Nc1ccc(F)cc1)CC3 (configuration not stated)
2.15	93	COc1ccc2ccccc2c1Cn1cnc2sc(CCNCc3cccnc3)c(C)c2c1=O
2.75	95	COc1ccc2ccccc2c1Cn1cnc2sc3c(c2c1=O)CCC(NCCc1ccncc1)C3 (configuration not stated)
5.06	81	COc1ccc(Cn2cnc3sc4c(c3c2=O)CCC(NC2CCOCC2)C4)c2ccccc12 (configuration not stated)
1.9	–	COc1cccc(CNC2CCc3c(sc4ncn(Cc5c(OC)ccc6ccccc56)c(=O)c34)C2)c1 (configuration not stated)
–	22	O=c1c2c3c(sc2ncn1Cc1cccc(-c2ccccc2)c1)CC(NC1CCCc2ccccc21)CC3 (configuration not stated)
–	65	COc1ccccc1CCNC1CCc2c(sc3ncn(Cc4c(OC)ccc5ccccc45)c(=O)c23)C1 (configuration not stated)
–	58	COc1ccc(Cn2cnc3sc4c(c3c2=O)CCC(NCCNC(C)=O)C4)c2ccccc12 (configuration not stated)
–	63	O=c1c2c3c(sc2ncn1Cc1ccc2ccccc2c1)CC(NC1CCCC1)CC3 (configuration not stated)
–	47	CC(=O)NCCNC1CCc2c(sc3ncn(Cc4ccc5ccccc5c4)c(=O)c23)C1 (configuration not stated)
–	26	O=c1c2c3c(sc2ncn1Cc1ccccc1)CC(NCc1ccccn1)CC3 (configuration not stated)
–	71	O=c1c2c3c(sc2ncn1Cc1cccc2ccccc12)CC(NCc1ccccc1F)CC3 (configuration not stated)
–	65	COc1ccccc1CCNC1CCc2c(sc3ncn(Cc4cccc(-c5ccccc5)c4)c(=O)c23)C1 (configuration not stated)
–	29	Cc1ccc(NC2CCc3c(sc4ncn(Cc5ccc6ccccc6c5)c(=O)c34)C2)cc1 (configuration not stated)
–	64	COc1cccc(Cn2cnc3sc4c(c3c2=O)CCC(NCc2ccccc2)C4)c1 (configuration not stated)
–	32	Cc1nn(C)c(C)c1CNC1CCc2c(sc3ncn(Cc4ccccc4)c(=O)c23)C1 (configuration not stated)
–	56	O=c1c2c3c(sc2ncn1Cc1cccc(-c2ccccc2)c1)CC(NCc1ccc(Cl)cc1)CC3 (configuration not stated)
–	44	COc1ccc2ccccc2c1Cn1cnc2sc3c(c2c1=O)CCC(Nc1ccc(F)cc1)C3 (configuration not stated)
–	39	COc1cccc(Cn2cnc3sc4c(c3c2=O)CCC(NCCc2ccncc2)C4)c1 (configuration not stated)

IC50 [1] [µM]	inhibition [2] [%]	SMILES
–	35	COc1ccc(Cn2cnc3sc4c(c3c2=O)CCC(Nc2ccc(C)cc2)C4)c2ccccc12 (configuration not stated)
–	52	COc1ccc(NC2CCc3c(sc4ncn(Cc5cccc6ccccc56)c(=O)c34)C2)cc1 (configuration not stated)
–	35	COCCNC1CCc2c(sc3ncn(Cc4cccc5ccccc45)c(=O)c23)C1 (configuration not stated)
–	43	O=c1c2c3c(sc2ncn1Cc1cccc(-c2ccccc2)c1)CC(NCc1ccccc1F)CC3 (configuration not stated)
–	56	O=c1c2c3c(sc2ncn1Cc1ccc2ccccc2c1)CC(NCc1cccc(F)c1)CC3 (configuration not stated)
–	41	Cc1cccc(NC2CCc3c(sc4ncn(Cc5cccc6ccccc56)c(=O)c34)C2)c1 (configuration not stated)
–	65	COc1ccc(Cn2cnc3sc4c(c3c2=O)CCC(NCc2ccccc2Cl)C4)c2ccccc12 (configuration not stated)
–	52	O=c1c2c3c(sc2ncn1Cc1cccc(-c2ccccc2)c1)CC(Nc1ccc(F)cc1)CC3 (configuration not stated)
–	41	COCCNC1CCc2c(sc3ncn(Cc4cccc5cccnc45)c(=O)c23)C1 (configuration not stated)
–	69	COc1ccccc1CCNC1CCc2c(sc3ncn(Cc4ccc(OC)c5ccccc45)c(=O)c23)C1 (configuration not stated)
–	33	COc1cccc(Cn2cnc3sc4c(c3c2=O)CCC(NCc2ccco2)C4)c1 (configuration not stated)
–	59	O=c1c2c3c(sc2ncn1Cc1ccccc1)CC(NC1CCc2ccccc21)CC3 (configuration not stated)
–	58	COc1cccc(CNC2CCc3c(sc4ncn(Cc5cccc(OC)c5)c(=O)c34)C2)c1 (configuration not stated)
–	46	O=c1c2c3c(sc2ncn1Cc1cccc2ccccc12)CC(NCc1ccccc1Cl)CC3 (configuration not stated)
–	29	O=c1c2c3c(sc2ncn1Cc1cccc2cccnc12)CC(NCCN1CCCC1)CC3 (configuration not stated)
–	65	O=c1c2c3c(sc2ncn1Cc1cccc2ccccc12)CC(NCCC1CCCCC1)CC3 (configuration not stated)
–	28	CC(=O)NCCNC1CCc2c(sc3ncn(Cc4cccc5cccnc45)c(=O)c23)C1 (configuration not stated)
–	42	O=c1c2c3c(sc2ncn1Cc1ccccc1)CC(NCc1cccnc1)CC3 (configuration not stated)
–	71	COc1ccc(Cn2cnc3sc4c(c3c2=O)CCC(NCc2ccccc2F)C4)c2ccccc12 (configuration not stated)
–	56	O=c1c2c3c(sc2ncn1Cc1cccc2ccccc12)CC(NCCN1CCCC1)CC3 (configuration not stated)
–	54	O=c1c2c3c(sc2ncn1Cc1cccc2ccccc12)CC(NCc1cccs1)CC3 (configuration not stated)
–	30	COc1cccc(NC2CCc3c(sc4ncn(Cc5cccc(-c6ccccc6)c5)c(=O)c34)C2)c1 (configuration not stated)

IC50 [1] [µM]	inhibition [2] [%]	SMILES
–	45	COc1ccccc1Cn1cnc2sc3c(c2c1=O)CCC(NCc1cncnc1)C3 (configuration not stated)
–	51	O=c1c2c3c(sc2ncn1Cc1cccc2ccccc12)CC(NC1CCCc2ccccc21)CC3 (configuration not stated)
–	71	COc1ccc(CNC2CCc3c(sc4ncn(Cc5cccc(OC)c5)c(=O)c34)C2)cc1 (configuration not stated)
–	75	O=c1c2c3c(sc2ncn1Cc1cccc2cccnc12)CC(NCc1cncnc1)CC3 (configuration not stated)
–	43	COc1ccccc1Cn1cnc2sc3c(c2c1=O)CCC(NCc1ccco1)C3 (configuration not stated)
–	59	O=c1c2c3c(sc2ncn1Cc1cccc2ccccc12)CC(NC1CCOCC1)CC3 (configuration not stated)
–	51	O=c1c2c3c(sc2ncn1Cc1ccc2ccccc2c1)CC(NCc1ccccc1F)CC3 (configuration not stated)
–	37	O=c1c2c3c(sc2ncn1Cc1ccc2ccccc2c1)CC(NC1CCCc2ccccc21)CC3 (configuration not stated)
–	14	COc1cccc(Cn2cnc3sc4c(c3c2=O)CCC(NCc2c(C)nn(C)c2C)C4)c1 (configuration not stated)
–	53	O=c1c2c3c(sc2ncn1Cc1cccc2cccnc12)CC(NCCN1CCOCC1)CC3 (configuration not stated)
21.1	–	COc1ccc2ccccc2c1Cn1cnc2sc3c(c2c1=O)CCC(NCc1ccccc1)C3 (configuration not stated)
–	36	COc1ccccc1NC1CCc2c(sc3ncn(Cc4ccc5ccccc5c4)c(=O)c23)C1 (configuration not stated)
–	64	COc1cccc(Cn2cnc3sc4c(c3c2=O)CCC(NCc2ccccc2OC)C4)c1 (configuration not stated)
–	67	COc1cccc(NC2CCc3c(sc4ncn(Cc5cccc6cccnc56)c(=O)c34)C2)c1 (configuration not stated)
–	47	O=c1c2c3c(sc2ncn1Cc1ccc2ccccc2c1)CC(NCCN1CCOCC1)CC3 (configuration not stated)
–	60	O=c1c2c3c(sc2ncn1Cc1cccc2ccccc12)CC(NCc1cccc(Cl)c1)CC3 (configuration not stated)
–	70	COc1ccc2ccccc2c1Cn1cnc2sc3c(c2c1=O)CCC(NCCN1CCOCC1)C3 (configuration not stated)
–	29	O=c1c2c3c(sc2ncn1Cc1cccc2ccccc12)CC(Nc1ccc2c(c1)OCO2)CC3 (configuration not stated)
–	52	O=c1c2c3c(sc2ncn1Cc1ccc2ccccc2c1)CC(NCCN1CCCC1)CC3 (configuration not stated)
–	58	O=c1c2c3c(sc2ncn1Cc1cccc2ccccc12)CC(NC1CCc2ccccc21)CC3 (configuration not stated)
–	74	Cc1nn(C)c(C)c1CNC1CCc2c(sc3ncn(Cc4cccc5cccnc45)c(=O)c23)C1 (configuration not stated)
–	56	O=c1c2c3c(sc2ncn1Cc1ccccc1)CC(NCC1CCCCC1)CC3 (configuration not stated)

IC50 [1] [µM]	inhibition [2] [%]	SMILES
–	67	O=c1c2c3c(sc2ncn1Cc1ccccc1)CC(NCc1ccccc1Cl)CC3 (configuration not stated)
–	57	O=c1c2c3c(sc2ncn1Cc1ccccc1)CC(NCc1ccccc1)CC3 (configuration not stated)
–	43	O=c1c2c3c(sc2ncn1Cc1ccc2ccccc2c1)CC(NCc1ccccc1Cl)CC3 (configuration not stated)
–	63	O=c1c2c3c(sc2ncn1Cc1cccc(-c2ccccc2)c1)CC(NCc1cccc(F)c1)CC3 (configuration not stated)
–	26	COc1ccccc1Cn1cnc2sc3c(c2c1=O)CCC(NCCc1ccncc1)C3 (configuration not stated)
–	67	COc1ccc(CNC2CCc3c(sc4ncn(Cc5ccccc5OC)c(=O)c34)C2)cc1 (configuration not stated)
–	30	O=c1c2c3c(sc2ncn1Cc1cccc2cccnc12)CC(NC1CCCC1)CC3 (configuration not stated)
–	70	COCCNC1CCc2c(sc3ncn(Cc4cccc(-c5ccccc5)c4)c(=O)c23)C1 (configuration not stated)
–	28	CC(=O)NCCNC1CCc2c(sc3ncn(Cc4cccc5ccccc45)c(=O)c23)C1 (configuration not stated)
–	49	O=c1c2c3c(sc2ncn1Cc1ccc2ccccc2c1)CC(NCc1cccc(Cl)c1)CC3 (configuration not stated)
–	58	O=c1c2c3c(sc2ncn1Cc1ccc2ccccc2c1)CC(NCC1CCOC1)CC3 (configuration not stated)
–	50	Cc1ccc(NC2CCc3c(sc4ncn(Cc5cccc6ccccc56)c(=O)c34)C2)cc1 (configuration not stated)
–	38	COc1ccccc1Cn1cnc2sc3c(c2c1=O)CCC(NCCc1cccnc1)C3 (configuration not stated)
–	45	COc1ccc(CNC2CCc3c(sc4ncn(Cc5ccccc5)c(=O)c34)C2)cc1 (configuration not stated)
–	60	COc1ccccc1CCNC1CCc2c(sc3ncn(Cc4cccc5ccccc45)c(=O)c23)C1 (configuration not stated)
–	3	COc1cccc(Cn2cnc3sc4c(c3c2=O)CCC(NCC2CCCO2)C4)c1 (configuration not stated)
–	66	N#Cc1ccc(CNC2CCc3c(sc4ncn(Cc5cccc6ccccc56)c(=O)c34)C2)cc1 (configuration not stated)
–	68	COc1cccc(Cn2cnc3sc4c(c3c2=O)CCC(NCc2ccccc2Cl)C4)c1 (configuration not stated)
–	78	COc1cccc(CNC2CCc3c(sc4ncn(Cc5cccc6cccnc56)c(=O)c34)C2)c1 (configuration not stated)

— ChEMBL document CHEMBL4004822, “Thienopyrimidinone Based Sirtuin-2 (SIRT2)-Selective Inhibitors Bind in the Ligand Induced Selectivity Pocket” (J Med Chem, 2017)
